The source made the active and inactive calls. The rule behind the calls is not given here.
Legend:
Format in all cases: cell-based
[1] = Agonist activity at LXR in human U937 cells assessed as upregulation of SREBP1c mRNA levels at 10 uM after 6 hrs by qPCR analysis
Procedure, shortened: (§1)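 U937 cells, 3x10⁶ in 10 ml RPMI with 10% FBS, differentiated with PMA 10 ng/ml for 72 h at 37 °C, then treated with ligand (10 μM) for 6 h. Total RNA was isolated with TRIZOL; 2 µg was reverse-transcribed for 1 h at 42 °C. Transcripts were measured by qPCR. Mean ± SD of three biological samples; ANOVA with Dunnett's test.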

[2] = Agonist activity at LXR in human HepG2 cells assessed as upregulation of SCD1 mRNA levels at 10 uM after 6 hrs by qPCR analysis
Procedure, shortened: (§2)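 HepG2 cells treated with ligand (10 μM). Total RNA was extracted with TRIZOL; 2 µg was reverse-transcribed (1 h, 42 °C). SREBP1c, FASN and SCD1 transcripts were measured by qPCR. Mean ± SD of three biological samples; ANOVA with Dunnett's test.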

[3] = Agonist activity at LXR in human HepG2 cells assessed as upregulation of SREBP1c mRNA levels at 10 uM after 6 hrs by qPCR analysis; procedure, shortened: as §2
[4] = Agonist activity at LXR in human U937 cells assessed as upregulation of SCD1 mRNA levels at 10 uM after 16 hrs by qPCR analysis
[5] = Agonist activity at LXR in human U937 cells assessed as upregulation of SCD1 mRNA levels at 10 uM after 6 hrs by qPCR analysis relative to control; conditions: human, 6 h, 10 µM; procedure, shortened: as §1
[6] = Agonist activity at LXR in human U937 cells assessed as upregulation of FASN mRNA levels at 10 uM after 6 hrs by qPCR analysis; procedure, shortened: as §1
[7] = Agonist activity at LXR in human HepG2 cells assessed as upregulation of FASN mRNA levels at 10 uM after 6 hrs by qPCR analysis; procedure, shortened: as §2
Homo sapiens [8] = organism: Homo sapiens; assay: Agonist activity at LXR in human U937 cells assessed as upregulation of ABCA1 mRNA levels at 10 uM after 6 hrs by qPCR analysis; procedure, shortened: as §1
Homo sapiens [9] = organism: Homo sapiens; assay: Agonist activity at LXR in human U937 cells assessed as downregulation of LPS-induced TNFalpha mRNA expression at 10 uM after 6 hrs by qPCR analysis
Procedure, shortened: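 PMA-differentiated U937 cells (10 ng/ml PMA, 72 h) were given LPS 100 ng/ml together with compound (10 μM) for 6 h. CCL2 and TNFα mRNA were measured by qPCR after TRIZOL RNA extraction and reverse transcription. Three biological samples per group, mean ± SD.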

[10] = Agonist activity at LXR in human U937 cells assessed as upregulation of FASN mRNA levels at 10 uM after 16 hrs by qPCR analysis

CC(C)CC[C@@H](O)[C@@H](C)[C@H]1CC[C@H]2[C@@H]3CC=C4C[C@@H](O)CC[C@]4(C)[C@H]3CC[C@]12C [22(R)-HYDROXYCHOLESTEROL]
Activity [1]: Not Active
Activity [2]: Not Active
Activity [3]: Not Active
Activity [4]: Not Active
Activity [5]: Not Active
Activity [6]: Not Active
Activity [7]: Not Active
Activity (Homo sapiens [8]): Active
Activity (Homo sapiens [9]): Active
Activity [10]: Not Active
